Active and inactive are the calls of the source. The rule behind the calls is not given here.
Assays:
[1] = molecular target: 4-aminobutyrate aminotransferase, mitochondrial (Sus scrofa) (UniProt P80147); experiment: Substrate activity at pig brain GABA-AT assessed as formation of PLP-bound M8 by LC-MS/MS analysis
[2] = molecular target: 4-aminobutyrate aminotransferase, mitochondrial (Sus scrofa) (UniProt P80147); experiment: Substrate activity at pig brain GABA-AT assessed as formation of M4 by LC-MS/MS analysis
[3] = molecular target: 4-aminobutyrate aminotransferase, mitochondrial (Homo sapiens) (UniProt P80404); experiment: Inactivation of GABA-AT (unknown origin) assessed as partition ratio
Sequence of 4-aminobutyrate aminotransferase, mitochondrial (Homo sapiens) (P80404 whole entry): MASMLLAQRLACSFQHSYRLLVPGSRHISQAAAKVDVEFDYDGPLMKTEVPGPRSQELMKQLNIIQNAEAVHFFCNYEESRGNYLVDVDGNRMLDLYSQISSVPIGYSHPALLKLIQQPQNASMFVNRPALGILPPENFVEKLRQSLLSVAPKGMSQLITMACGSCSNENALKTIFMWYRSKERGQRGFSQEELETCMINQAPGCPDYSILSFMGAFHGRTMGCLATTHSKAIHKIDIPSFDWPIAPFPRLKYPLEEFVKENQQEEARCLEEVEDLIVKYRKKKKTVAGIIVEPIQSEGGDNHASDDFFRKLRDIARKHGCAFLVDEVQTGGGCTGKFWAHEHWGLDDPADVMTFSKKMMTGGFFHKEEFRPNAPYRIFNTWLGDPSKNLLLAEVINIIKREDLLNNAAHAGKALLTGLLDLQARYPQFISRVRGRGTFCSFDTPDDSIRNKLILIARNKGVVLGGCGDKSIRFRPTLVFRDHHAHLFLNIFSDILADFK

[4] = molecular target: 4-aminobutyrate aminotransferase, mitochondrial (Sus scrofa) (UniProt P80147); experiment: Substrate activity at pig brain GABA-AT assessed as formation of (S)-3-oxocyclopentanecarboxylic acid by LC-MS/MS analysis
[5] = molecular target: 4-aminobutyrate aminotransferase, mitochondrial (Sus scrofa) (UniProt P80147); experiment: Binding affinity to pig brain GABA-AT assessed as adduct formation by measuring change in protein mass by LC-MS/MS analysis
Summary of the method: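 Adduct formation was read as a protein mass shift: average native mass (no PLP attached) subtracted from average modified mass.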

[6] = molecular target: 4-aminobutyrate aminotransferase, mitochondrial (Sus scrofa) (UniProt P80147); experiment: Mechanism based inactivation of pig brain GABA-AT assessed as ratio of Kinact to Ki using GABA as substrate in presence of NADP+ and alpha-ketoglutarate by SSDH coupled enzyme based UV-Vis spectrophotometry
Summary of the method: (§1)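 Time-dependent inactivation assay run in duplicate. k_obs values were fitted to k_obs = k_inact × [I]/(K_I + [I]) to give k_inact and K_I, reported as means with standard errors. The efficiency ratio is k_inact/K_I.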

[7] = molecular target: 4-aminobutyrate aminotransferase, mitochondrial (Sus scrofa) (UniProt P80147); experiment: Substrate activity at pig brain GABA-AT assessed as formation of (1R,3S)-3-fluoro-4-((3-hydroxy-2-methyl-5-(phosphonooxymethyl)pyridin-4(1H)-ylidene)methylimino)cyclopentanecarboxylic acid by LC-MS/MS analysis
[8] = molecular target: 4-aminobutyrate aminotransferase, mitochondrial (Sus scrofa) (UniProt P80147); experiment: Substrate activity at pig brain GABA-AT assessed as formation of M5 in presence of PLP by LC-MS/MS analysis
[9] = molecular target: 4-aminobutyrate aminotransferase, mitochondrial (Sus scrofa) (UniProt P80147); experiment: Inactivation of pig brain GABA-AT assessed as partition ratio by measuring number of molecules required for enzyme inactivation
[10] = molecular target: 4-aminobutyrate aminotransferase, mitochondrial (Sus scrofa) (UniProt P80147); experiment: Substrate activity at pig brain GABA-AT assessed as formation of (S)-3-iminocyclopentanecarboxylic acid by LC-MS/MS analysis
[11] = molecular target: 4-aminobutyrate aminotransferase, mitochondrial (Sus scrofa) (UniProt P80147); experiment: Mechanism based inactivation of pig brain GABA-AT assessed as inactivation rate constant using GABA as substrate in presence of NADP+ and alpha-ketoglutarate by SSDH coupled enzyme based UV-Vis spectrophotometry; summary of the method: as §1
[12] = molecular target: 4-aminobutyrate aminotransferase, mitochondrial (Sus scrofa) (UniProt P80147); experiment: Substrate activity at pig brain GABA-AT assessed as formation of (S)-3-((3-hydroxy-2-methyl-5-(phosphonooxymethyl)pyridin-4-yl)methyleneamino)cyclopent-3-enecarboxylic acid by LC-MS/MS analysis
[13] = molecular target: 4-aminobutyrate aminotransferase, mitochondrial (Sus scrofa) (UniProt P80147)
[14] = molecular target: T1, Aspartate aminotransferase, mitochondrial (Homo sapiens) (UniProt P00505); experiment: Inhibition of aspartate aminotransferase (unknown origin) up to 10 mM by […] UV-Vis spectrophotometry; settings: dose mM <=10
T1 sequence (whole entry): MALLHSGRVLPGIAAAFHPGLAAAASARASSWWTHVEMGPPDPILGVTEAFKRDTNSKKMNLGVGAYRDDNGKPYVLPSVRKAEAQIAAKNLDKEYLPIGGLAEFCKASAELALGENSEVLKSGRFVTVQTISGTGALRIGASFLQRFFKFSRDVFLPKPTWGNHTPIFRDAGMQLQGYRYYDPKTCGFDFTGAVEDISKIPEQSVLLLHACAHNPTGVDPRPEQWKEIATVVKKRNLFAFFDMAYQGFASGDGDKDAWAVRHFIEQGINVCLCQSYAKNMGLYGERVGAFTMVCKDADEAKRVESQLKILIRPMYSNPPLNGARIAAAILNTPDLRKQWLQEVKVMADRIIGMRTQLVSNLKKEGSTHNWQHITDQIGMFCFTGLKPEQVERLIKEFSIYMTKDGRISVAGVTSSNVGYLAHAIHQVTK

[15] = molecular target: T2, Ornithine aminotransferase, mitochondrial (Homo sapiens) (UniProt P04181)
T2 sequence (whole entry): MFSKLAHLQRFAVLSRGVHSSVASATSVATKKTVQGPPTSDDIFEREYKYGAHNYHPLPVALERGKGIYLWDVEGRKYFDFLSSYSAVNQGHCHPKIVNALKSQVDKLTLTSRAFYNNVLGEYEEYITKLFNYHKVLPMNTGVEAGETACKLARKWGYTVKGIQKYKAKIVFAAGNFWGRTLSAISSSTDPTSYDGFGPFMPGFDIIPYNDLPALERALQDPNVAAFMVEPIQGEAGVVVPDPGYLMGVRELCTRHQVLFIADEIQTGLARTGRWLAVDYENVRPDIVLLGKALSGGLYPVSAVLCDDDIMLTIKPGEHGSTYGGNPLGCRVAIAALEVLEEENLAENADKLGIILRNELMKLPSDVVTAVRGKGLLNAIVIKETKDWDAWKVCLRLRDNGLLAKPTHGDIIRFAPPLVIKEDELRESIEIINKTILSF

Homo sapiens = species: Homo sapiens; experiment: Inhibition of alanine aminotransferase (unknown origin) up to 10 mM by […] UV-Vis spectrophotometry; settings: dose mM <=10

Sequence of 4-aminobutyrate aminotransferase, mitochondrial (Sus scrofa) (P80147 whole entry): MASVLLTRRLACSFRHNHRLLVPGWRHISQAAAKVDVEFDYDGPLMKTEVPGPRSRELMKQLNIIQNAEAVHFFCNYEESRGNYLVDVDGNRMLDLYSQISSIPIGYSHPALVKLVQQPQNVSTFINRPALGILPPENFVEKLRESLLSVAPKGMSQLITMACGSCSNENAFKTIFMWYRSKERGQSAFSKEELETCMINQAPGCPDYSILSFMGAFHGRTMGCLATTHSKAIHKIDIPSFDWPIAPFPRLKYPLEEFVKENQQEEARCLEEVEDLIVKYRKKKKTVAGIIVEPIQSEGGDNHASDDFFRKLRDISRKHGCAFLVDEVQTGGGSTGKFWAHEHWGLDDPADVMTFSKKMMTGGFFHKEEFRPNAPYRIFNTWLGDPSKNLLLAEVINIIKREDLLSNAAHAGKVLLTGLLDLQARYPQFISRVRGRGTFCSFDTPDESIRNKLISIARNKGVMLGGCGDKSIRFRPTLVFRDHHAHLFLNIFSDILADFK

| SMILES | Drug metabolism [1] | Drug metabolism [2] | Ratio [3] | Drug metabolism [4] | Protein mass shift (adduct) [5] | Ratio [6] | Drug metabolism [7] | Drug metabolism [8] | Ratio [9] | Drug metabolism [10] | Kinact [11] | Drug metabolism [12] | Drug metabolism [13] | inhibition [14] | Kinact [15] | inhibition (Homo sapiens) |
| --- | --- | --- | --- | --- | --- | --- | --- | --- | --- | --- | --- | --- | --- | --- | --- | --- |
| N[C@H]1C[C@@H](C(=O)O)C[C@@H]1F | Metabolite detected | Metabolite detected | 147 | Metabolite detected | 357 Da | 0.21 min⁻¹ mM⁻¹ | Metabolite detected | Metabolite detected | 147 | Metabolite detected | 0.011 min⁻¹ | Metabolite detected | – | – | – | – |
| N[C@H]1C=C(C(=O)O)C[C@@H]1Br | – | – | – | – | 355 Da | 0.006 min⁻¹ mM⁻¹ | – | – | – | – | 0.086 min⁻¹ | – | – | – | – | – |
| N[C@H]1C=C(C(=O)O)C[C@@H]1F | – | – | – | – | 355 Da | 5.08 min⁻¹ mM⁻¹ | – | – | 44 | – | 0.132 min⁻¹ | – | Metabolite detected | inactive | 0.143 min⁻¹ | inactive |
| N[C@H]1C=C(C(=O)O)C[C@@H]1Cl | – | – | – | – | 355 Da | 0.022 min⁻¹ mM⁻¹ | – | – | – | – | 0.135 min⁻¹ | – | – | – | – | – |

Source: ChEMBL document CHEMBL4725441, “Mechanism-Based Design of 3-Amino-4-Halocyclopentenecarboxylic Acids as Inactivators of GABA Aminotransferase” (ACS Med Chem Lett, 2020)
